Laboratory results from ChEMBL document CHEMBL3272100, “3-Aminotetrahydrocarbazoles as a new series of central nervous system agents” (1977).
The source made the active and inactive calls.

System: Mus musculus
Assay: Antidepressant activity in Swiss-Webster mouse assessed as prevention of reserpine-induced ptosis at 10 to 50 mg/kg, ip
Assay type: functional, organism-based

| SMILES | Activity |
| --- | --- |
| CN(C)CCCN1c2ccccc2CCc2ccccc21 | Active |
| CN(C)C1CCc2[nH]c3ccccc3c2C1 (stereo not drawn) [CYCLINDOLE] | Active |
| Cc1cccc2[nH]c3c(c12)CC(N(C)C)CC3 (stereo not drawn) | Active |

System: Mus musculus
Assay: Antidepressant activity in Swiss-Webster mouse assessed as prevention of reserpine-induced ptosis at 30 to 50 mg/kg, ip
Assay type: functional, organism-based

| SMILES | Activity |
| --- | --- |
| CN(C)C1CCc2[nH]c3c(F)cc(F)cc3c2C1 (stereo not drawn) [FLUCINDOLE] | inactive |

System: Mus musculus
Assay: Antidepressant activity in Swiss-Webster mouse assessed as prevention of reserpine-induced ptosis at 1 to 50 mg/kg, ip
Assay type: functional, organism-based
Summary of the method: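 Male Swiss-Webster mice (18-24 g) given test compounds intraperitoneally at 50, 30, 10, 1 and 0.5 mg/kg (free base), then scored for reserpine-induced ptosis. Active means a statistically significant decrease in ptosis (p < 0.05, two-tailed).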

| SMILES | Activity |
| --- | --- |
| CN(C)CCCN1c2ccccc2Sc2ccc(Cl)cc21 [CHLORPROMAZINE] | inactive |

System: Mus musculus
Assay: Antidepressant activity in Swiss-Webster mouse assessed as prevention of reserpine-induced ptosis at 30 mg/kg, ip
Assay type: functional, organism-based
Design: dose 30 mg/kg

| SMILES | Activity |
| --- | --- |
| NC1CCc2[nH]c3ccccc3c2C1 (stereo not drawn) | Active |
| CN(C)C1CCc2[nH]c3cccc(C(F)(F)F)c3c2C1 (stereo not drawn) | Active |
| COc1ccc2c3c([nH]c2c1)CCC(N(C)C)C3 (stereo not drawn) | Active |
| CCOC(=O)c1cccc2[nH]c3c(c12)CC(N(C)C)CC3 (stereo not drawn) | Active |
| CCn1c2c(c3ccccc31)CC(N(C)C)CC2 (stereo not drawn) | Active |
| Cc1cc(Cl)cc2[nH]c3c(c12)CC(N(C)C)CC3 (stereo not drawn) | Active |
| CNC1CCc2[nH]c3ccccc3c2C1 (stereo not drawn) | Active |
| CN(C)C1CCc2[nH]c3c(F)cc(F)cc3c2C1 (stereo not drawn) [FLUCINDOLE] | inactive |
| COc1ccc(Cl)c2c3c([nH]c12)CCC(N(C)C)C3 (stereo not drawn) | Active |
| Cc1ccc(C)c2c3c([nH]c12)CCC(N(C)C)C3 (stereo not drawn) | Active |

System: Mus musculus
Assay: Antidepressant activity in Swiss-Webster mouse assessed as prevention of reserpine-induced ptosis at 10 mg/kg, ip
Assay type: functional, organism-based
Design: dose 10 mg/kg

| SMILES | Activity |
| --- | --- |
| COc1ccc2[nH]c3c(c2c1)CC(N(C)C)CC3 (stereo not drawn) | inactive |
| CNC1CCc2[nH]c3cccc(C)c3c2C1 (stereo not drawn) | Active |
| CN(C)C1CCc2[nH]c3ccccc3c2C1 (stereo not drawn) [CYCLINDOLE] | Active |
| CCc1cccc2c3c([nH]c12)CCC(N(C)C)C3 (stereo not drawn) | Active |
| CCCCNC1CCc2[nH]c3ccccc3c2C1 (stereo not drawn) | inactive |
| CCCNC1CCc2[nH]c3ccccc3c2C1 (stereo not drawn) | inactive |
| CCNC1CCc2[nH]c3ccccc3c2C1 (stereo not drawn) | inactive |
| CN(C)CCCn1c2c(c3ccccc31)CC(N(C)C)CC2 (stereo not drawn) | inactive |
| Cc1cc(Cl)c2c3c([nH]c2c1)CCC(N(C)C)C3 (stereo not drawn) | Active |
| CN(C)C1CCc2c(c3ccccc3n2Cc2ccccc2)C1 (stereo not drawn) | inactive |
| CN(C)C1CCc2c(c3ccccc3n2C)C1 (stereo not drawn) | inactive |
| Cc1ccc(F)c2[nH]c3c(c12)CC(N(C)C)CC3 (stereo not drawn) | Active |
| CCCc1cccc2c3c([nH]c12)CCC(N(C)C)C3 (stereo not drawn) | Active |
| CN(C)CCn1c2c(c3ccccc31)CC(N(C)C)CC2 (stereo not drawn) | inactive |
| CN(C)C1CCc2[nH]c3cccc(F)c3c2C1 (stereo not drawn) | Active |
| CN(C)C1CCc2c(c3ccccc3n2Cc2ccc(Cl)cc2)C1 (stereo not drawn) | inactive |
| Cc1ccc2c3c([nH]c2c1)CCC(N(C)C)C3 (stereo not drawn) | Active |
| Cc1cccc2[nH]c3c(c12)CC(N(C)C)CC3 (stereo not drawn) | Active |
| CC(=O)NC1CCc2[nH]c3ccccc3c2C1 (stereo not drawn) | inactive |
| CCOC(=O)Cn1c2c(c3ccccc31)CC(N(C)C)CC2 (stereo not drawn) | Active |

System: Mus musculus
Assay: Antidepressant activity in Swiss-Webster mouse assessed as prevention of reserpine-induced ptosis at 50 mg/kg, ip
Assay type: functional, organism-based
Design: dose 50 mg/kg

| SMILES | Activity |
| --- | --- |
| NC1CCc2[nH]c3c(F)cc(F)cc3c2C1 (stereo not drawn) | inactive |
| CCc1cccc2[nH]c3c(c12)CC(N(C)C)CC3 (stereo not drawn) | Active |
| CN(C)C1CCc2[nH]c3c(Br)cccc3c2C1 (stereo not drawn) | inactive |
| CN(C)C1CCc2[nH]c3c(F)cccc3c2C1 (stereo not drawn) | inactive |
| CSc1cccc2c3c([nH]c12)CCC(N(C)C)C3 (stereo not drawn) | inactive |
| CN(C)C1CCc2[nH]c3c(OCc4ccccc4)cccc3c2C1 (stereo not drawn) | inactive |
| CNC1CCc2[nH]c3c(F)cc(F)cc3c2C1 (stereo not drawn) | inactive |
| CN(C)C1CCc2[nH]c3cc(O)ccc3c2C1 (stereo not drawn) | inactive |
| Fc1cc(F)c2[nH]c3c(c2c1)CC(N1CCCCC1)CC3 (stereo not drawn) | inactive |
| CN(C)C1CCc2[nH]c3c(-c4ccccc4)cccc3c2C1 (stereo not drawn) | Active |
| C=CCn1c2c(c3ccccc31)CC(N(C)C)CC2 (stereo not drawn) | inactive |
| CN(C)C1CCc2[nH]c3ccc(Oc4ccccc4)cc3c2C1 (stereo not drawn) | inactive |
| Cc1cc(C)c2[nH]c3c(c2c1)CC(N(C)C)CC3 (stereo not drawn) | inactive |
| CNC1CCc2[nH]c3cc(C)ccc3c2C1 (stereo not drawn) | Active |
| CN(C)C1CCc2[nH]c3c(Cl)cccc3c2C1 (stereo not drawn) | inactive |
| CCN(CC)CCNC1CCc2[nH]c3ccccc3c2C1 (stereo not drawn) | inactive |
| Cc1ccc2[nH]c3c(c2c1)CC(N(C)C)CC3 (stereo not drawn) | inactive |
| Cc1cccc2c3c([nH]c12)CCC(N(C)C)C3 (stereo not drawn) | inactive |
| Cc1cc(C)c2c3c([nH]c2c1)CCC(N(C)C)C3 (stereo not drawn) | Active |
| COc1cccc2c3c([nH]c12)CCC(N(C)C)C3 (stereo not drawn) | inactive |
| COc1cc(C(=O)OCCn2c3c(c4ccccc42)CC(N(C)C)CC3)cc(OC)c1OC (stereo not drawn) | inactive |
| CN(C)C1CCc2[nH]c3ccc(F)cc3c2C1 (stereo not drawn) | inactive |

| SMILES | Activity |
| --- | --- |
| CN(C)C1CCc2[nH]c3c(Cl)c(Cl)ccc3c2C1 (stereo not drawn) | Active |
| CN(C)C1CCc2[nH]c3ccc(C(=O)O)cc3c2C1 (stereo not drawn) | inactive |
| Cc1cc2[nH]c3c(c2cc1C)CC(N(C)C)CC3 (stereo not drawn) | Active |
| c1ccc2c3c([nH]c2c1)CCC(N1CCCC1)C3 (stereo not drawn) | inactive |
| CN(C)C1CCc2[nH]c3c(O)cccc3c2C1 (stereo not drawn) | inactive |
| CN(C)C1CCc2c(c3ccccc3n2CC(=O)O)C1 (stereo not drawn) | inactive |
| CN(Cc1ccccc1)C1CCc2[nH]c3c(F)cc(F)cc3c2C1 (stereo not drawn) | inactive |
| c1ccc2c3c([nH]c2c1)CCC(N1CCOCC1)C3 (stereo not drawn) | inactive |
| c1ccc(N2CCN(C3CCc4[nH]c5ccccc5c4C3)CC2)cc1 (stereo not drawn) | inactive |
| c1ccc2c3c([nH]c2c1)CCC(N1CCCCC1)C3 (stereo not drawn) | inactive |
| Cc1ccc(Cl)c2[nH]c3c(c12)CC(N(C)C)CC3 (stereo not drawn) | Active |
| CN(C)C1CCc2[nH]c3c(Cl)cc(Cl)cc3c2C1 (stereo not drawn) | inactive |
| CN(C)C1CCc2[nH]c3cc(F)ccc3c2C1 (stereo not drawn) | inactive |
| CCOC(=O)CCn1c2c(c3ccccc31)CC(N(C)C)CC2 (stereo not drawn) | inactive |
| Cc1cccc2c1c1c(n2C)CCC(N(C)C)C1 (stereo not drawn) | Active |
| CN(C(=O)c1ccccc1)C1CCc2[nH]c3c(F)cc(F)cc3c2C1 (stereo not drawn) | inactive |
| CN(C)C1CCc2c(c3ccccc3n2CCC(=O)O)C1 (stereo not drawn) | inactive |
| CN(C)C1CCc2[nH]c3ccc(OCc4ccccc4)cc3c2C1 (stereo not drawn) | inactive |
| COc1cc2[nH]c3c(c2cc1OC)CC(N(C)C)CC3 (stereo not drawn) | inactive |
| CN(C)C1CCc2[nH]c3c(C(F)(F)F)cccc3c2C1 (stereo not drawn) | inactive |
| CN(C)C1CCc2[nH]c3ccc(O)cc3c2C1 (stereo not drawn) | Active |

System: Rattus norvegicus
Assay: Antipsychotic activity in po dosed Sprague-Dawley rat assessed as prevention of d-amphetamine-induced stereotyped behavior measured for 1 min after 90, 100, and 110 mins injection of amphetamine
Assay type: functional
Summary of the method: (§1)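 Male Sprague-Dawley rats, 100-130 g, given compound orally at graded doses (free base), starting at 32 mg/kg, 4 h before d-amphetamine sulfate sc at 3.7 mg/kg (free base). One-minute observations at 90, 100 and 110 min. ED50 with confidence limits calculated.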

| SMILES | ED50 [mg/kg] |
| --- | --- |
| CN(C)C1CCc2[nH]c3ccccc3c2C1 (stereo not drawn) [CYCLINDOLE] | 10.3 |
| CN(C)CCCN1c2ccccc2Sc2ccc(Cl)cc21 [CHLORPROMAZINE] | 8.6 |
| CN(C)C1CCc2[nH]c3c(F)cc(F)cc3c2C1 (stereo not drawn) [FLUCINDOLE] | 1.4 |

System: Rattus norvegicus
Assay: Antipsychotic activity in Sprague-Dawley rat assessed as prevention of d-amphetamine-induced stereotyped behavior at 32 mg/kg, po measured for 1 min after 90, 100, and 110 mins injection of amphetamine
Assay type: functional, organism-based
Design: dose 32 mg/kg
Summary of the method: as §1

| SMILES | Activity |
| --- | --- |
| CN(C)CCCN1c2ccccc2CCc2ccccc21 | inactive |
| Cc1cccc2[nH]c3c(c12)CC(N(C)C)CC3 (stereo not drawn) | inactive |
